The values below come from PubChem BioAssay.

By viability is commonly meant a read-out of living cells in per cent, often relative to untreated cells. Usually inhibition stands for the relative decrease from the control value, in per cent.

Test [1] in a line: Her2 expression decrease, cell viability multiplex – SKBR3 breast tumor cells, AlphaScreen, ATP viability, primary screen (AID 461;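 active means Her2 level under about 52% in both replicate screens, with viability over 70% of control, limit read from the data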;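 on Her2 level: lower value means less Her2 protein in the cells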;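 on viability: percent of carrier control wells set as 100% viability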). To be noted: SKBR3 Her2 protein level, 18-24 h, measured here: SKBR3 viability, ATP luminescence, at 10 µM.
Test [2] concerns the target Receptor tyrosine-protein kinase erbB-2 (Homo sapiens) (UniProt P04626). Described as above. To be noted: 18-24 h, at 10 µM, stronger effect = lower value.
Test [3] can be described thus: reduced viability of SK-BR-3 breast cancer cells – cell-based, 24 h, human, pilot screen (AID 572;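 active means viability at or below 10% of carrier control in both of two separate runs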;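 further: compound exposure lasted between 18 and 24 h rather than exactly 24 h; 100% = carrier-treated control wells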). To be noted: SK-BR-3 viability, CellTiter-Glo luminescence, at 10 µM, stronger effect = lower value. In general terms: ATP-based viability assays read luminescence as a measure of living cells.
Test [4] is described as follows: HUVEC growth inhibition – cell-based, human, primary screen (AID 575;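 active means viability at or below 30% in both replicate assays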;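 further: 100% = median of untreated cell wells with 0.1% DMSO on each plate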). To be noted: HUVEC proliferation, CellTiter-Glo luminescence, 72 h; at 10 µM; stronger effect = lower value. In short, it runs like this: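 Test system: primary human umbilical vein endothelial cells; medium: endothelial basal medium with 2% FBS plus growth supplements; dosing: 10 µM compound only; times: 72 h treatment at 37 °C; signal: CTG luminescence; read-out: % viability relative to median vehicle-well signal on each plate; control set: vehicle and MePR control wells; plate: 384-well, collagen-coated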

Test [5] in a line: H69AR cell proliferation blockers – human, duplicate replicates, primary screen (AID 580).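 Further: 100% = mean luminescence of untreated wells and 0% = no signal.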 To be noted: H69AR lung tumor cells viability, ATP luminescence, 72 h; at 10 µM; stronger effect = lower value.
The nature of test [6]: MRP1 drug-resistance reversers in H69AR cells – cell-based, doxorubicin co-treatment, pilot screen (AID 601;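 active means viability loss from added drug above about 55%, and viability with drug at most 40%, in both replicates, limit read from the data, passing the limit was not always enough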). To be noted: CellTiter-Glo, 72 h, at 10 µM; for differential viability (reversal): stronger effect = higher value.
A short description of test [7]: yeast transport mutant growth inhibition pilot in 384-well plates, post-Golgi transport modulator project (AID 636; in the data active means inhibition above about 31%). To be noted: absorbance 615 nm, about 18 h, stronger effect = higher value.
Test [8] in a line: growth suppression of yeast trafficking mutant, preliminary HTS, modulators of trafficking downstream of Golgi apparatus project, 1536-format plate, OD 615 nm (AID 637; in the data active means inhibition above about 30%). To be noted: yeast transport mutant growth, absorbance 615 nm, 18 h; stronger effect = higher value.
Where [9] appears, read: H69AR cells + 2 uM doxorubicin, measured here: viability with 2 uM doxorubicin, stronger effect = lower value.
[10] abbreviates: H69AR cells, compound alone cytotoxicity.

Structures are written as SMILES. Active and inactive are the calls of the source.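 How the source made its calls, unless noted: active means viability at or under a set limit in both replicates, limit being median viability minus 3 SD (cut at about 48% in these data, passing the limit was not always enough); inconclusive means at or under the limit in just one replicate; inactive means at or above the limit in both replicates.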

Sequence of Receptor tyrosine-protein kinase erbB-2 (Homo sapiens) (P04626 whole entry, looked up): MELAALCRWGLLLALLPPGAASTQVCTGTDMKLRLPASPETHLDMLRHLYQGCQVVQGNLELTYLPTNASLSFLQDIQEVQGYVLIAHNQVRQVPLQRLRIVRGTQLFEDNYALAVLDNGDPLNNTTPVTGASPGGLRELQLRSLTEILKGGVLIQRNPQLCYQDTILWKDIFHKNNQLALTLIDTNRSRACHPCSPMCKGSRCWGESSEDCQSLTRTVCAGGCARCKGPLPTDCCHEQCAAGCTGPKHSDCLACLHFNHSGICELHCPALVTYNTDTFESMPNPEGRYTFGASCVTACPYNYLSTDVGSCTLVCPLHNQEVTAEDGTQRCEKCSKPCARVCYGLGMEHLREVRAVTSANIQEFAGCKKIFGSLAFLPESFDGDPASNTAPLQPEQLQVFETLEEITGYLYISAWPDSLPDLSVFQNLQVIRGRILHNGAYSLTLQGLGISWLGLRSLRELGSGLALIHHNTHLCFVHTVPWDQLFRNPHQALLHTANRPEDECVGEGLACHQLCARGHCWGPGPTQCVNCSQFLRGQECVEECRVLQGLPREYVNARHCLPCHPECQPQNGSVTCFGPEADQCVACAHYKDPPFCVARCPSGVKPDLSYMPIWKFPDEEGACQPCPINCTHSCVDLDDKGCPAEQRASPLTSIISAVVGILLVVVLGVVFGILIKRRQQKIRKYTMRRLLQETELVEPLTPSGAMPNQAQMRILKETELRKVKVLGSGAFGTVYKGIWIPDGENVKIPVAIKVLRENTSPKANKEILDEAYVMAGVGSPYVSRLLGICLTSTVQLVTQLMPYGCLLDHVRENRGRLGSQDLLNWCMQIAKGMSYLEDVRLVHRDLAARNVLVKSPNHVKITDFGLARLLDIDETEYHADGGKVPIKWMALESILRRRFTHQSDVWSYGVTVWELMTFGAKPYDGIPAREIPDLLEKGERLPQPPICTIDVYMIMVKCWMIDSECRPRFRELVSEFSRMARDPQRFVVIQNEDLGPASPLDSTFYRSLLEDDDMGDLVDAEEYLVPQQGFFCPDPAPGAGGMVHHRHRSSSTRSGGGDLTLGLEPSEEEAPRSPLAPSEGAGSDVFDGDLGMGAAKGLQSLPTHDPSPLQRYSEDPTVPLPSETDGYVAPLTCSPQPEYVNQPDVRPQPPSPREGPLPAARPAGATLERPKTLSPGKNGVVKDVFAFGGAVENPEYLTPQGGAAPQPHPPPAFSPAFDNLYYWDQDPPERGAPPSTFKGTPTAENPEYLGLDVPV

As to `O=C(O)c1cc(-c2ccccc2Cl)n[nH]1`, the viability in test [1] is 92%; in test [3], 92% (inactive); in test [4] it was 95.6% (inactive); in test [5], 81% (inactive); in test [6] (setting [9]), 79.2%; in test [6] (setting [10]), 81%. In test [2], the Her2 level is 93.5% (inactive). For the same compound, the differential viability (reversal) in test [6] (H69AR cells + 2 uM doxorubicin) was 1.79% (inactive). Moreover, the inhibition in test [7] is -2.34% (inactive); in test [8] it was 2.38% (inactive).
Regarding `CCOC(=O)c1ccc(Oc2cc(C)nc(SC)n2)cc1`, the viability in test [1] is 88.5%; in test [3], 88.5% (inactive); in test [4], 36.8% (inactive); in test [5], 16.5% (active); in test [6] (setting [9]), 68.5%; in test [6] (setting [10]) it was 16.5%. Further, the Her2 level in test [2] is 99% (inactive). Further, the differential viability (reversal) in test [6] (H69AR cells + 2 uM doxorubicin) is -52% (inactive). In addition, the inhibition was -5.54% (inactive) in test [7] and 2.3% (inactive) in test [8].
As to `CCC(C)NC(=O)c1cc(-c2ccc(OC)cc2)on1` (stereo not given), the viability in test [1] is 106%; in test [3] it was 106% (inactive); in test [4] it was 118% (inactive); in test [5], 89.8% (inactive); in test [6] (setting [9]) it was 89.3%; in test [6] (setting [10]), 89.8%. The Her2 level in test [2] is 94% (inactive). Moreover, the differential viability (reversal) in test [6] (H69AR cells + 2 uM doxorubicin) was 0.48% (inactive). The values for the inhibition in test [7] and in test [8] were -8.24% (inactive) and 1.33% (inactive), respectively.
Take `CCC1c2ccc(C)n2CCN1C(=O)Nc1ccccc1OC` (stereo not given): the viability was 89.5% in test [1]; 89.5% (inactive) in test [3]; 97.7% (inactive) in test [4]; 78.9% (inactive) in test [5]; 89.7% in test [6] (setting [9]); 78.9% in test [6] (setting [10]). For the same compound, the Her2 level in test [2] is 69.5% (inactive). Further, in test [6] (H69AR cells + 2 uM doxorubicin), the differential viability (reversal) was -10.8% (inactive). Besides, the inhibition in test [7] is -6.13% (inactive); in test [8], 4.59% (inactive).
As to `O=C(Cn1cccc1C(=O)c1ccccc1)NCCN1CCOCC1`, the viability in test [1] was 98%; in test [3] it was 98% (inactive); in test [4], 111% (inactive); in test [5], 90% (inactive); in test [6] (setting [9]), 87.4%; in test [6] (setting [10]), 90%. Also, in test [2], the Her2 level is 89.5% (inactive). Also, the differential viability (reversal) in test [6] (H69AR cells + 2 uM doxorubicin) was 2.57% (inactive). Moreover, the results for the inhibition in test [7] and in test [8] were -0.79% (inactive) and 0.97% (inactive), respectively.
Take `C/C(NC1CCCC1)=C(/C#N)C(N)=O`: the viability in test [1] was 108%; in test [3], 108% (inactive); in test [4] it was 116% (inactive); in test [5], 111% (inactive); in test [6] (setting [9]), 101%; in test [6] (setting [10]), 111%. Further, in test [2], the Her2 level is 99% (inactive). Moreover, in test [6] (H69AR cells + 2 uM doxorubicin), the differential viability (reversal) was 10.3% (inactive). The inhibition in test [7] is -4.21% (inactive); in test [8], 3.11% (inactive).
Turning to `COCCn1c(=NC(=O)CSC(C)=O)sc2cc(F)ccc21`, the viability in test [1] was 85%; in test [3], 85% (inactive); in test [4] it was 75.4% (inactive); in test [5], 58.2% (inactive); in test [6] (setting [9]), 58.2%; in test [6] (setting [10]), 58.2%. Besides, the Her2 level in test [2] was 82.5% (inactive). Further, in test [6] (H69AR cells + 2 uM doxorubicin), the differential viability (reversal) is 0.03% (inactive). Further, the inhibition was -3.16% (inactive) in test [7] and -2.86% (inactive) in test [8].
For `O=C(CNc1ccc(Oc2ccccc2)cc1)N1CCOCC1`, the viability in test [1] was 92.5%; in test [3] it was 92.5% (inactive); in test [4], 92.1% (inactive); in test [5] it was 105% (inactive); in test [6] (setting [9]) it was 100%; in test [6] (setting [10]), 105%. For the same compound, the Her2 level in test [2] is 95.5% (inactive). Moreover, the differential viability (reversal) in test [6] (H69AR cells + 2 uM doxorubicin) was 4.96% (inactive). The inhibition is -7.81% (inactive) in test [7] and 6.98% (inactive) in test [8].
On to `CCOc1c(C)cc2[nH]c(CCC(=O)O)nc2c1C`, for which the viability in test [1] was 123%; in test [3], 123% (inactive); in test [4] it was 95.4% (inactive); in test [5], 93.2% (inactive); in test [6] (setting [9]), 94.3%; in test [6] (setting [10]), 93.2%. Further, the Her2 level in test [2] is 103% (inactive). In addition, the differential viability (reversal) in test [6] (H69AR cells + 2 uM doxorubicin) was -1.08% (inactive). In addition, the inhibition in test [7] is -6.58% (inactive); in test [8], 14.4% (inactive).
`Cc1nnc2n(-c3ccccc3)c(=O)c3c4c(sc3n12)CCCC4`: the viability in test [1] is 79.5%; in test [3] it was 79.5% (inactive); in test [4] it was 96.2% (inactive); in test [5], 85.6% (inactive); in test [6] (setting [9]) it was 52.4%; in test [6] (setting [10]), 85.6%. Besides, in test [2], the Her2 level was 115% (inactive). Further, the differential viability (reversal) in test [6] (H69AR cells + 2 uM doxorubicin) is 33.2% (inactive). Moreover, the figures for the inhibition in test [7] and in test [8] were -7.47% (inactive) and 0.33% (inactive), respectively.
As for `CC(C(=O)c1ccccc1)n1cnc2ccccc2c1=O` (stereo not given), the viability in test [1] was 94.5%; in test [3], 94.5% (inactive); in test [4] it was 86.6% (inactive); in test [5] it was 89.6% (inactive); in test [6] (setting [9]) it was 80.5%; in test [6] (setting [10]) it was 89.6%. Also, in test [2], the Her2 level is 87% (inactive). The differential viability (reversal) in test [6] (H69AR cells + 2 uM doxorubicin) is 9.12% (inactive). Further, the inhibition in test [7] was -5.73% (inactive); in test [8] it was 2.42% (inactive).
For the compound `Nn1c(SCC(=O)NC2CCCCC2)nnc1C1CC1`, the viability in test [1] is 102%; in test [3] it was 102% (inactive); in test [4], 98.4% (inactive); in test [5], 103% (inactive); in test [6] (setting [9]) it was 103%; in test [6] (setting [10]) it was 103%. In addition, the Her2 level in test [2] is 111% (inactive). For the same compound, the differential viability (reversal) in test [6] (H69AR cells + 2 uM doxorubicin) is 0.415% (inactive). The inhibition was -0.52% (inactive) in test [7] and 10.8% (inactive) in test [8].
Take `COc1ccc2nc3oc(C(=O)N4CCCCC4)cc3cc2c1`: the viability in test [1] is 98%; in test [3] it was 98% (inactive); in test [4], 86.5% (inactive); in test [5], 86.7% (inactive); in test [6] (setting [9]), 83.9%; in test [6] (setting [10]), 86.7%. For the same compound, in test [2], the Her2 level is 90.5% (inactive). Also, the differential viability (reversal) in test [6] (H69AR cells + 2 uM doxorubicin) is 2.71% (inactive). For the same compound, the inhibition was -5.26% (inactive) in test [7] and -3.67% (inactive) in test [8].
Turning to `Cc1oc(-c2ccccc2F)nc1CS(=O)(=O)CC(=O)NCc1ccco1`, the viability in test [1] is 116%; in test [3], 116% (inactive); in test [4], 85.9% (inactive); in test [5], 93.8% (inactive); in test [6] (setting [9]), 86.8%; in test [6] (setting [10]), 93.8%. Also, in test [2], the Her2 level was 124% (inactive). Also, the differential viability (reversal) in test [6] (H69AR cells + 2 uM doxorubicin) was 7.03% (inactive). For the same compound, the inhibition was -3.2% (inactive) in test [7] and -2.62% (inactive) in test [8].
